Common to all, as to format: functional
Test [1] is described as follows: Antagonist activity at guinea pig H2R-Gsalpha fusion protein expressed in sf9 cells by GTPase assay. The note with it: Cavia porcellus. The procedure, abridged:
(§1)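 Inhibition of histamine-stimulated high-affinity GTP hydrolysis in Sf9 membranes expressing hH2R-Gsα or gpH2R-Gsα fusion proteins. KB came from non-linear curve fitting. Means SD of three experiments.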

The nature of test [2]: Ratio of antagonist activity at human H2R-Gsalpha fusion protein to guinea pig H2R-Gsalpha fusion protein expressed in sf9 cells.
Test [3] is described as follows: Antagonist activity at human H2R-Gsalpha fusion protein expressed in sf9 cells by GTPase assay. The gist of the method:
as §1

Test [4] deals with Histamine H1 receptor (Homo sapiens) (UniProt P35367). As to the kind of experiment: Antagonist activity at human recombinant H1R expressed in sf9 cells assessed as inhibition of histamine-stimulated GTP hydrolysis.
The target of test [5] is Histamine H2 receptor (Cavia porcellus) (UniProt P47747). As to the kind of experiment: Agonist activity at guinea pig H2R relative to histamine. The gist of the method:
(§2)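 GTPase activity in Sf9 insect cell membranes expressing hH2R-GsαS or gpH2R-GsαS fusion proteins. Curves were fitted by non-linear regression. Means SD of three experiments.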

For test [6], the target named is T1, Histamine H2 receptor (Homo sapiens, UniProt P25021). As to the kind of experiment: Binding affinity to human H2R expressed in sf9 cells by adenylyl cyclase assay.
In test [7] the target is Histamine H2 receptor (Cavia porcellus) (UniProt P47747). As to the kind of experiment: Binding affinity to guinea pig H2R expressed in sf9 cells by adenylyl cyclase assay.
The target in test [8] is T1, Histamine H2 receptor. As to the kind of experiment: Agonist activity at human H2R relative to histamine. The procedure, abridged: as §2
Test [9] addresses Histamine H2 receptor (Cavia porcellus, UniProt P47747). Put plainly: Agonist activity at guinea pig H2R. The procedure, abridged:
as §2

The target of test [10] is T1, Histamine H2 receptor. As to the kind of experiment: Agonist activity at human H2R. The procedure, abridged: as §2

Some results are limits rather than exact numbers.

Broadly, the EC50 is the midpoint of the concentration-response curve. A low value points to a more potent agent.

Chain of Histamine H2 receptor (Cavia porcellus) (P47747 whole entry, the tested form may be a part): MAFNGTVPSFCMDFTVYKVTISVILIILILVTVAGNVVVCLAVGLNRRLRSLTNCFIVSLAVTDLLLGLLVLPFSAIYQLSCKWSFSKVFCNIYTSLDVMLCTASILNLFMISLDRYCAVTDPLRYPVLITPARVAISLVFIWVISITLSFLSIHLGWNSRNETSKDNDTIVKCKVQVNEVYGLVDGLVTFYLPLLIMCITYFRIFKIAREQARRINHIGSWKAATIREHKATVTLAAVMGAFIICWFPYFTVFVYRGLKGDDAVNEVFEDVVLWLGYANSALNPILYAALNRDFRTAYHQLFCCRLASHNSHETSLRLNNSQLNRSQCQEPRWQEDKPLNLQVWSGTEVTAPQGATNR
Chain of Histamine H1 receptor (Homo sapiens) (P35367 whole entry): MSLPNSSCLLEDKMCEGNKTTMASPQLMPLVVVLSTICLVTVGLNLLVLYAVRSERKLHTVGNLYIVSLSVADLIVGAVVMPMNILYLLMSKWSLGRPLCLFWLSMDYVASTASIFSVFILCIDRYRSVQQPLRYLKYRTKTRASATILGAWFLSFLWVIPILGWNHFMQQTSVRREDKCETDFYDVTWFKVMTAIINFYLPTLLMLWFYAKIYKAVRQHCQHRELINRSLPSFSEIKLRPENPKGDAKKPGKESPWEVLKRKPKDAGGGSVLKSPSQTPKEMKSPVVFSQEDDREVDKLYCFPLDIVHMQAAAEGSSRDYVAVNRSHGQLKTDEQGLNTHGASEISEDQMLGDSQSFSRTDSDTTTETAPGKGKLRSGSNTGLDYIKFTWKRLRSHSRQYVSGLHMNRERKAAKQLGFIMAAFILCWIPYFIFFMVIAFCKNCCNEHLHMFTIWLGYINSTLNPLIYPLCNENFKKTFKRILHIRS
T1 sequence (P25021 whole entry): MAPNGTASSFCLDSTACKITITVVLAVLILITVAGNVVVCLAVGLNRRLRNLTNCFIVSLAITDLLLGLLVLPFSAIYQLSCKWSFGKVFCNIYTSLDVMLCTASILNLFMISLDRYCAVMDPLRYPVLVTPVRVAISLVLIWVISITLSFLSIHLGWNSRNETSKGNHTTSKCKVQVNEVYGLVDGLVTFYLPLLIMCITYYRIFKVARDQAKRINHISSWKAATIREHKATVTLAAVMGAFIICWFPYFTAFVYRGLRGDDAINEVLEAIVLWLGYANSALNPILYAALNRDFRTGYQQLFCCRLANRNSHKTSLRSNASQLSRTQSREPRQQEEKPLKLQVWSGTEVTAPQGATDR
Chain of Histamine H2 receptor (Cavia porcellus, UniProt P47747) (P47747 whole entry): as the sequence (P47747 whole entry, the tested form may be a part) above

As to `N#CN/C(=N\CCN)NCCCOc1cccc(CN2CCCCC2)c1`, the Kb in test [1] was 2.3 µM; in [3] it was 9.3 µM; in test [4], > 30 µM. Besides, the Ratio in [2] came out at 4.04.

For the compound `N#CN/C(=N\CCCCCCNC(=O)CCCCCNC(=O)COc1ccc(/C=C/C2=[N+]3C(=Cc4ccc(-c5ccc[nH]5)n4[B-]3(F)F)C=C2)cc1)NCCCOc1cccc(CN2CCCCC2)c1`, the Kb is 0.19 µM in test [1], 0.26 µM in test [3] and > 30 µM in test [4]. In [2], the Ratio came out at 1.37.

Take `CC1(C)C(/C=C/C=C/C=C2/N(CCCCCC(=O)NCC/N=C(\NC#N)NCCCOc3cccc(CN4CCCCC4)c3)c3ccccc3C2(C)C)=[N+](CCCCS(=O)(=O)[O-])c2ccccc21`: the Kb was 0.058 µM in test [1], 0.047 µM in [3] and > 30 µM in test [4]. Moreover, in [2], the Ratio amounted to 0.81. In addition, the results for the Efficacy (in test [5]; on Histamine H2 receptor [8]) were 65% and 58%, respectively. For the same compound, the Activity result (on Histamine H2 receptor [6] (filed as partial agonist); in test [7] (filed as partial agonist)) was “Partial agonist” throughout.

For the compound `CC1(C)C(=CC=CC=CC2=[N+](CCCCS(=O)(=O)[O-])c3ccccc3C2(C)C)N(CCCCCC(=O)NCCN=C(NC#N)NCCCOc2cccc(CN3CCCCC3)c2)c2ccccc21`, the results for the EC50 on Histamine H2 receptor [9] and at Histamine H2 receptor [10] were 0.09 µM and 0.16 µM, respectively.

As for `O=C(CCCCCNC(=O)COc1ccc(/C=C/C2=[N+]3C(=Cc4ccc(-c5ccc[nH]5)n4[B-]3(F)F)C=C2)cc1)NCCCOc1cccc(CN2CCCCC2)c1`, the Kb was 0.15 µM in test [1], 0.64 µM in test [3] and > 30 µM in test [4]. The Ratio in test [2] is on record as 4.27.

Turning to `NCCCOc1cccc(CN2CCCCC2)c1`, the Kb in [1] was 6.8 µM; in test [3], 15 µM; in test [4] it was > 30 µM. Also, in test [2], the Ratio came to 2.2.

`N#CN/C(=N\CCNC(=O)c1ccc(N)cc1)NCCCOc1cccc(CN2CCCCC2)c1.O=C(O)C(=O)O` [AMINOPOTENTIDINE OXALATE]: the Kb amounted to 0.28 µM in test [1] and 0.22 µM in test [3]. For the same compound, the Ratio in test [2] was determined as 0.79.

Turning to `N#CN/C(=N\CCCCCCN)NCCCOc1cccc(CN2CCCCC2)c1`, the Kb in test [1] is 0.075 µM; in test [3], 1.8 µM; in test [4], > 30 µM; on Histamine H2 receptor [6], 2.5 µM; in [7], 0.033 µM. Moreover, the Ratio in [2] is reported as 24.

The values are drawn from ChEMBL document CHEMBL1146852, “Synthesis and pharmacological characterization of novel fluorescent histamine H2-receptor ligands derived from aminopotentidine” (Bioorg Med Chem Lett, 2006).
